From ChEMBL document CHEMBL1123779, “Modifications of primaquine as antimalarials. 4. 5-Alkoxy derivatives of primaquine” (J Med Chem, 1987)

Tests used:
Mus musculus [1] = assay: Suppressive blood schizonticidal antimalarial activity evaluated in the trophozoite-induced Plasmodium berghei infection in mice (Mus musculus) at a dose 40 mg/kg; type: functional; design: unit not given beside the values
How it was run: (§1)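 Run at the Rane Laboratory in mice infected with blood-induced P. berghei, five animals per group. Activity is the increase in mean survival time over untreated infected controls. A compound counts as active when treated-group MST is more than twice the control MST. Cures are mice surviving at 60 days postinfection.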

Mus musculus [2] = assay: Suppressive blood schizonticidal antimalarial activity evaluated in the trophozoite-induced Plasmodium berghei infection in mice (Mus musculus) at a dose 160 mg/kg given as no. of toxic deaths; type: functional
How it was run: (§2)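 Rane Laboratory mouse test with blood-induced P. berghei infection, five mice per group. Toxic deaths are deaths occurring before the 6th day postinfection.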

Plasmodium berghei [3] = assay: Suppressive blood schizonticidal antimalarial activity evaluated in the trophozoite-induced Plasmodium berghei infection in mice (Mus musculus) at a dose 640 mg/kg given as number of toxic deaths; type: toxicity, organism-based; design: dose 640 mg/kg; details: in vivo; how it was run: as §2
Plasmodium berghei [4] = assay: Blood schizonticidal activity in trophozoite-induced Plasmodium berghei infected mice (Mus musculus) at 40 mg/kg; numbers cured; type: functional
How it was run: (§3)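 Run at the Rane Laboratory with blood-induced P. berghei infections in mice, five animals per group. A cure is a mouse surviving to 60 days postinfection. Deaths before day 6 are recorded separately as toxic deaths. Activity is scored from the increase in mean survival time over untreated controls, and counts as active when treated MST is more than twice control MST.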

Plasmodium cynomolgi [5] = assay: Cures in Plasmodium cynomolgi infected Rhesus monkeys (Macaca mulatta) on 1 mg/kg/day after 7 days; cured 0 of 1; type: functional
Mus musculus [6] = assay: Suppressive blood schizonticidal antimalarial activity evaluated in the trophozoite-induced Plasmodium berghei infection in mice (Mus musculus) at a dose 80 mg/kg given as no. of cures; type: functional; how it was run: as §3
Plasmodium cynomolgi [7] = assay: Cures in Plasmodium cynomolgi infected Rhesus monkeys (Macaca mulatta) on 0.1 mg/kg/day after 7 days; cured 0 of 1; type: functional
Mus musculus [8] = assay: Suppressive blood schizonticidal antimalarial activity evaluated in the trophozoite-induced Plasmodium berghei infection in mice (Mus musculus) at a dose 320 mg/kg given as no. of toxic deaths; type: functional; how it was run: as §2
Plasmodium berghei [9] = assay: Blood schizonticidal antimalarial activity in the trophozoite-induced Plasmodium berghei infection in mice (Mus musculus) at 20 mg/kg; type: functional; design: unit not given beside the values; how it was run: as §1
Mus musculus [10] = assay: Suppressive blood schizonticidal antimalarial activity evaluated in the trophozoite-induced Plasmodium berghei infection in mice (Mus musculus) at a dose 5 mg/kg; type: functional; design: unit not given beside the values; how it was run: as §1
Mus musculus [11] = assay: Suppressive blood schizonticidal antimalarial activity evaluated in the trophozoite-induced Plasmodium berghei infection in mice (Mus musculus) at a dose 10 mg/kg given as no. of cures; type: functional; how it was run: as §3
Mus musculus [12] = assay: Suppressive blood schizonticidal antimalarial activity evaluated in the trophozoite-induced Plasmodium berghei infection in mice (Mus musculus) at a dose 160 mg/kg given as no. of cures; type: functional; how it was run: as §3
Mus musculus [13] = assay: Suppressive blood schizonticidal antimalarial activity evaluated in the trophozoite-induced Plasmodium berghei infection in mice (Mus musculus) at a dose 320 mg/kg; type: functional; how it was run: as §1
Mus musculus [14] = assay: Suppressive blood schizonticidal antimalarial activity evaluated in the trophozoite-induced Plasmodium berghei infection in mice (Mus musculus) at a dose 20 mg/kg given as no. of cures; type: functional; how it was run: as §3
Plasmodium cynomolgi [15] = assay: Cures in Plasmodium cynomolgi infected Rhesus monkeys (Macaca mulatta) on 1 mg/kg/day after 7 days; cured 1 of 1; type: functional
Plasmodium cynomolgi [16] = assay: Cures in Plasmodium cynomolgi infected Rhesus monkeys (Macaca mulatta) on 0.316 mg/kg/day after 7 days; cured 0 of 1; type: functional
Plasmodium cynomolgi [17] = assay: Cures in Plasmodium cynomolgi infected Rhesus monkeys (Macaca mulatta) on 10.0 mg/kg/day after 7 days; type: functional, organism-based
Mus musculus [18] = assay: Suppressive blood schizonticidal antimalarial activity evaluated in the trophozoite-induced Plasmodium berghei infection in mice (Mus musculus) at a dose 2.5 mg/kg; type: functional; how it was run: as §1
Plasmodium cynomolgi [19] = assay: Cures in Plasmodium cynomolgi infected Rhesus monkeys (Macaca mulatta) on 0.316 mg/kg/day after 7 days; cured 0 of 2; type: functional
Plasmodium cynomolgi [20] = assay: Cures in Plasmodium cynomolgi infected Rhesus monkeys (Macaca mulatta) on 1 mg/kg/day after 7 days; cured 2 of 2; type: functional
Mus musculus [21] = assay: Suppressive blood schizonticidal antimalarial activity evaluated in the trophozoite-induced Plasmodium berghei infection in mice (Mus musculus) at a dose 10 mg/kg; type: functional; how it was run: as §1
Plasmodium cynomolgi [22] = assay: Cures in Plasmodium cynomolgi infected Rhesus monkeys (Macaca mulatta) on 0.1 mg/kg/day after 7 days (x7); cured 0 of 2; type: functional
Plasmodium cynomolgi [23] = assay: Cures in Plasmodium cynomolgi infected Rhesus monkeys (Macaca mulatta) on 0.316 mg/kg/day after 7 days; cures 2 of 2; type: functional
Mus musculus [24] = assay: Suppressive blood schizonticidal antimalarial activity evaluated in the trophozoite-induced Plasmodium berghei infection in mice (Mus musculus) at a dose 5 mg/kg given as no. of cures; type: functional; how it was run: as §3
Mus musculus [25] = assay: Suppressive blood schizonticidal antimalarial activity evaluated in the trophozoite-induced Plasmodium berghei infection in mice (Mus musculus) at a dose 40 mg/kg given as number of toxic deaths; type: ADME, organism-based; design: dose 40 mg/kg; details: in vivo; how it was run: as §2
Mus musculus [26] = assay: Suppressive blood schizonticidal antimalarial activity evaluated in the trophozoite-induced Plasmodium berghei infection in mice (Mus musculus) at a dose 80 mg/kg; type: functional; design: unit not given beside the values; how it was run: as §1
Mus musculus [27] = assay: Suppressive blood schizonticidal antimalarial activity evaluated in the trophozoite-induced Plasmodium berghei infection in mice (Mus musculus) at a dose 160 mg/kg; type: functional; how it was run: as §1
Plasmodium cynomolgi [28] = assay: Cures in Plasmodium cynomolgi infected Rhesus monkeys (Macaca mulatta) on 10.0 mg/kg/day after 7 days; cured 1 of 1; type: functional
Plasmodium cynomolgi [29] = assay: Cures in Plasmodium cynomolgi infected Rhesus monkeys (Macaca mulatta) on 1 mg/kg/day after 7 days; cured 3 of 3; type: functional
Plasmodium cynomolgi [30] = assay: Cures in Plasmodium cynomolgi infected Rhesus monkeys (Macaca mulatta) on 0.1 mg/kg/day after 7 days; cured 1 of 3; type: functional
Mus musculus [31] = assay: Suppressive blood schizonticidal antimalarial activity evaluated in the trophozoite-induced Plasmodium berghei infection in mice (Mus musculus) at a dose 80 mg/kg given as no. of toxic deaths; type: functional; how it was run: as §2

SMILES	Delta MST (Mus musculus [1])	Toxic deaths (Mus musculus [2])	Toxic deaths (Plasmodium berghei [3])	Cures (Plasmodium berghei [4])	Cures (Mus musculus [6])	Toxic deaths (Mus musculus [8])	Delta MST (Plasmodium berghei [9])	Delta MST (Mus musculus [10])	Cures (Mus musculus [11])	Cures (Mus musculus [12])	Cures (Mus musculus [14])	Cures/no. of animals (Plasmodium cynomolgi [15])	Cures/no. of animals (Plasmodium cynomolgi [17])	Delta MST (Mus musculus [18])	Cures/no. of animals (Plasmodium cynomolgi [22])	Cures/no. of animals (Plasmodium cynomolgi [23])	also measured
CCOc1c(OC)cc(NC(C)CCCN)c2ncccc12 (stereo not given)	0.3	3	5														
CCCC(CC)Oc1c(OC)cc(NC(C)CCCN)c2ncc(C)cc12 (stereo not given)		4	5	1	1	5	5.3										Cures/no. of animals (Plasmodium cynomolgi [5]): 0; Cures/no. of animals (Plasmodium cynomolgi [7]): 0
CCCCCCCCOc1c(OC)cc(NC(C)CCCN)c2nccc(C)c12 (stereo not given)			2	5	5			12	5	2	5	1	Toxic	7.8			Delta MST (Mus musculus [13]): 0.4; Cures/no. of animals (Plasmodium cynomolgi [16]): 0
COc1cc(NC(C)CCCN)c2nccc(C)c2c1OCCCCCCOc1ccccc1 (stereo not given)			2	5	4	2		7.3	2	2	4	1					Cures/no. of animals (Plasmodium cynomolgi [19]): 0; Cures/no. of animals (Plasmodium cynomolgi [7]): 0
COc1cc(NC(C)CCCN)c2nccc(C)c2c1OC1CCCC1 (stereo not given)		5	5	2	1	5		6.9			1		Toxic	6.1	0	2	Cures/no. of animals (Plasmodium cynomolgi [20]): 2; Delta MST (Mus musculus [21]): 6.9
CCCOc1c(OC)cc(NC(C)CCCN)c2nccc(C)c12 (stereo not given)		5	5						1		3	1		6	0	2	Cures (Mus musculus [24]): 1; Toxic deaths (Mus musculus [25]): 3
COc1cc(NC(C)CCCN)c2nc(C)ccc2c1 (stereo not given)	5.5		5			1	3.1										Delta MST (Mus musculus [26]): 7.3; Delta MST (Mus musculus [27]): 8.3
COCCCCCCOc1c(OC)cc(NC(C)CCCN)c2nccc(C)c12 (stereo not given)		5	5	2					3		2			6.9	0		Cures/no. of animals (Plasmodium cynomolgi [20]): 2; Cures (Mus musculus [24]): 1; Cures/no. of animals (Plasmodium cynomolgi [16]): 0; Toxic deaths (Mus musculus [25]): 3
CCCCCCOc1c(OC)cc(NC(C)CCCN)c2ncccc12 (stereo not given)	6.5		1		1		3.7			1							Delta MST (Mus musculus [13]): 0.1; Cures/no. of animals (Plasmodium cynomolgi [19]): 0; Cures/no. of animals (Plasmodium cynomolgi [28]): 1; Cures/no. of animals (Plasmodium cynomolgi [29]): 3
CCCCOCCOc1c(OC)cc(NC(C)CCCN)c2nccc(C)c12 (stereo not given)		3		2		4		4.3	3		4	1	Toxic	3.3		2	Cures/no. of animals (Plasmodium cynomolgi [30]): 1; Toxic deaths (Mus musculus [31]): 4
